In ChEMBL document CHEMBL3421565, “β-D-2'-C-Methyl-2,6-diaminopurine Ribonucleoside Phosphoramidates are Potent and Selective Inhibitors of Hepatitis C Virus (HCV) and Are Bioconverted Intracellularly to Bioactive 2,6-Diaminopurine and Guanosine 5'-Triphosphate Forms” (J Med Chem, 2015):
pEC50: −log10 of the molar value.

Assays:
[1] = system: Hepatitis C virus; test: Antiviral activity against HCV genotype 1b containing NS5B M414I mutant infected in human HuH7 cells assessed as reduction in replicon RNA levels incubated for 5 days by RT-PCR assay; type: functional, cell-based, Hepacivirus hominis; details: Huh-7, 120 h
Summary of the method: (§1)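 Huh-7 clone B cells carrying HCV replicon RNA, seeded at 3000 cells/well; compounds added in dose response in triplicate right after seeding. Incubated 5 days at 37 °C, 5% CO₂. Total RNA extracted; replicon RNA and rRNA internal control co-amplified by one-step multiplex real-time RT-PCR. Antiviral effect taken as ΔCt versus no-drug control; cytotoxicity read from rRNA reduction.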

[2] = Drug metabolism in human primary hepatocytes assessed as 2'-C-Me-DAPN-TP level at 50 uM incubated for 4 hrs at 37 degC by LC-MS/MS method; type: ADME, cell-based, Hepatocyte
Summary of the method: (§2)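 Huh-7 cells (after attachment) or freshly plated primary human hepatocytes (after overnight acclimatation), 1 × 10⁶ cells/well, exposed to 50 μM compound for 4 h at 37 °C. Cells washed twice with ice-cold PBS and extracted overnight at −20 °C in 70% methanol containing 20 nM ddATP. Mono-, di- and triphosphates quantified by LC–MS/MS as pmol/10⁶ cells; three replicates.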

[3] = system: Hepatitis C virus; test: Antiviral activity against HCV genotype 1b containing NS5B P495A mutant infected in human HuH7 cells assessed as reduction in replicon RNA levels incubated for 5 days by RT-PCR assay; type: functional, cell-based, Hepacivirus hominis; details: Huh-7, 120 h; summary of the method: as §1
[4] = system: Hepatitis C virus; test: Antiviral activity against HCV genotype 1b containing NS3 R155K mutant infected in human HuH7 cells assessed as reduction in replicon RNA levels incubated for 5 days by RT-PCR assay; type: functional, cell-based, Hepacivirus hominis; details: Huh-7, 120 h; summary of the method: as §1
[5] = system: Hepatitis C virus; test: Antiviral activity against HCV genotype 3a chimera with HCV genotype 1b Con1 backbone containing HCV genotype 3a NS5B gene infected in human HuH7 cells assessed as reduction in replicon RNA levels incubated for 5 days by RT-PCR assay; type: functional, cell-based, Hepacivirus hominis; details: Huh-7, 120 h; summary of the method: as §1
[6] = system: HepG2; test: Mitochondrial toxicity in human HepG2 cells assessed as effect on nuclear beta-actin DNA level incubated for 14 days by real-time PCR method; type: cell-based; details: hepg2, 336 h
Summary of the method: (§3)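 HepG2 cells in DMEM with 4.5 g/L glucose and 10% heat-inactivated FBS, seeded at 5000 cells/well on collagen; compounds added 1 day later at final 1–50 μM. Medium and compound renewed every 3–4 days for 14 days; duplicates in two independent experiments. COXII mtDNA and nuclear β-actin DNA measured by real-time PCR, normalised to untreated control; IC₅₀ calculated.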

[7] = system: HepG2; test: Mitochondrial toxicity in human HepG2 cells assessed as induction of lactic acid levels at 1 uM incubated for 14 days; type: cell-based; details: hepg2, 336 h
Summary of the method: (§4)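 After 14 days of HepG2 exposure to compound (same culture regimen as the mtDNA assay), lactic acid in culture supernatant quantified with a D-/L-lactic acid kit by absorbance. Results expressed as % lactic acid over % nuclear DNA (β-actin control); mean of triplicates from a single plate.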

[8] = system: Hepatitis C virus; test: Antiviral activity against HCV infected in human HuH7 cells assessed as reduction in replicon RNA levels incubated for 5 days by RT-PCR assay; type: functional, organism-based, Hepacivirus hominis; details: Huh-7, 120 h; summary of the method: as §1
[9] = system: Hepatitis C virus; test: Antiviral activity against HCV genotype 1b containing NS5B S282T mutant infected in human HuH7 cells assessed as reduction in replicon RNA levels incubated for 5 days by RT-PCR assay; type: functional, cell-based, Hepacivirus hominis; details: Huh-7, 120 h; summary of the method: as §1
[10] = system: HepG2; test: Mitochondrial toxicity in human HepG2 cells assessed as effect on mitochondrial cytochrome c oxidase subunit 2 DNA level incubated for 14 days by real-time PCR method; type: cell-based; details: hepg2, 336 h; summary of the method: as §3
[11] = system: Hepatitis C virus; test: Antiviral activity against HCV genotype 5a chimera with HCV genotype 1b Con1 backbone containing HCV genotype 5a NS5B gene infected in human HuH7 cells assessed as reduction in replicon RNA levels incubated for 5 days by RT-PCR assay; type: functional, cell-based, Hepacivirus hominis; details: Huh-7, 120 h; summary of the method: as §1
[12] = system: Hepatitis C virus; test: Antiviral activity against HCV genotype 2b chimera with HCV genotype 1b Con1 backbone containing HCV genotype 2b NS5B gene infected in human HuH7 cells assessed as reduction in replicon RNA levels incubated for 5 days by RT-PCR assay; type: functional, cell-based, Hepacivirus hominis; details: Huh-7, 120 h; summary of the method: as §1
[13] = system: Vero; test: Cytotoxicity against African green monkey Vero cells assessed as reduction in cell viability incubated for 5 days by Cell-titer 96 aqueous one solution cell proliferation assay; type: cell-based; details: chlorocebus sabaeus, vero, 120 h
[14] = system: Hepatitis C virus; test: Antiviral activity against HCV genotype 1b infected in human HuH7 cells assessed as reduction in replicon RNA levels incubated for 5 days by RT-PCR assay; type: functional, cell-based, Hepacivirus hominis; details: Huh-7, 120 h; summary of the method: as §1
[15] = Toxicity in human PC3 cells assessed as effect on GAPDH levels at 100 uM; type: cell-based; details: pc-3, 100 µM
[16] = system: Hepatitis C virus; test: Antiviral activity against HCV genotype 1b containing NS5A Y93H mutant infected in human HuH7 cells assessed as reduction in replicon RNA levels incubated for 5 days by RT-PCR assay; type: functional, cell-based, Hepacivirus hominis; details: Huh-7, 120 h; summary of the method: as §1
[17] = system: Hepatitis C virus; test: Antiviral activity against HCV genotype 4a chimera with HCV genotype 1b Con1 backbone containing HCV genotype 4a NS5B gene infected in human HuH7 cells assessed as reduction in replicon RNA levels incubated for 5 days by RT-PCR assay; type: functional, cell-based, Hepacivirus hominis; details: Huh-7, 120 h; summary of the method: as §1
[18] = system: HepG2; test: Mitochondrial toxicity in human HepG2 cells assessed as induction of lactic acid levels at 10 uM incubated for 14 days; type: cell-based; details: hepg2, 336 h; summary of the method: as §4
[19] = system: Hepatitis C virus; test: Antiviral activity against HCV genotype 1b containing NS5B C316Y mutant infected in human HuH7 cells assessed as reduction in replicon RNA levels incubated for 5 days by RT-PCR assay; type: functional, cell-based, Hepacivirus hominis; details: Huh-7, 120 h; summary of the method: as §1
[20] = Drug metabolism in human HuH7 cells assessed as 2'-C-Me-DAPN-TP level per million cells at 50 uM incubated for 4 hrs at 37 degC by LC-MS/MS method relative to DAPN; type: ADME, cell-based; details: huh-7, 4 h; summary of the method: as §2
[21] = system: Hepatitis C virus; test: Antiviral activity against HCV genotype 2a infected in human HuH7 cells assessed as reduction in replicon RNA levels incubated for 5 days by RT-PCR assay; type: functional, cell-based, Hepacivirus hominis; details: Huh-7, 120 h; summary of the method: as §1
[22] = system: HepG2; test: Mitochondrial toxicity in human HepG2 cells assessed as induction of lactic acid levels at 50 uM incubated for 14 days; type: cell-based; details: hepg2, 336 h; summary of the method: as §4
[23] = system: Hepatitis C virus; test: Antiviral activity against HCV genotype 1b containing NS5B C445F mutant infected in human HuH7 cells assessed as reduction in replicon RNA levels incubated for 5 days by RT-PCR assay; type: functional, cell-based, Hepacivirus hominis; details: Huh-7, 120 h; summary of the method: as §1
[24] = Toxicity in human PC3 cells assessed as effect on thymidine uptake at 100 uM; type: cell-based; details: pc-3, 100 µM
[25] = system: Hepatitis C virus; test: Antiviral activity against HCV genotype 1a infected in human HuH7 cells assessed as reduction in replicon RNA levels incubated for 5 days by RT-PCR assay; type: functional, cell-based, Hepacivirus hominis; details: subtype 1a, Huh-7, 120 h; summary of the method: as §1
[26] = Drug metabolism in human HuH7 cells assessed as 2'-C-Me-DAPN-TP level per million cells at 50 uM incubated for 4 hrs at 37 degC by LC-MS/MS method; type: ADME, cell-based; details: huh-7, 4 h; summary of the method: as §2

Q: With `CCOC(=O)CCc1ccccc1O[P@@](=O)(N[C@@H](C)C(=O)OCC)OC[C@H]1O[C@@H](n2cnc3c(N)nc(N)nc32)[C@](C)(O)[C@H]1O` as the molecule, how does the pEC50 [1] read?
A: 6.55

Q: What about the EC90 [1] of the same molecule?
A: 1100 nM

Q: What about the “fold change (FC)” value [2] of the same molecule?
A: 7

Q: And the pEC50 [3]?
A: 7.10

Q: And the EC90 [3]?
A: 140 nM

Q: What about the pEC50 [4] of the same molecule?
A: 6.49

Q: What about the EC90 [4] of the same molecule?
A: 1300 nM

Q: What about the pEC50 [5] of the same molecule?
A: 6.64

Q: What about the EC90 [5] of the same molecule?
A: 390 nM

Q: And the CC50 [6]?
A: > 50000 nM

Q: And the Activity [7]?
A: 150%

Q: And the pEC50 [8]?
A: 6.70

Q: And the EC90 [8]?
A: 700 nM

Q: And the pEC50 [9]?
A: 7.00

Q: And the EC90 [9]?
A: 230 nM

Q: What about the CC50 [10] of the same molecule?
A: > 50000 nM

Q: What about the pEC50 [11] of the same molecule?
A: 6.49

Q: And the EC90 [11]?
A: 640 nM

Q: What about the pEC50 [12] of the same molecule?
A: 6.54

Q: And the EC90 [12]?
A: 420 nM

Q: And the CC50 [13]?
A: > 100000 nM

Q: And the pEC50 [14]?
A: 6.59

Q: What about the EC90 [14] of the same molecule?
A: 390 nM

Q: What about the Activity [15] of the same molecule?
A: Non-toxic

Q: And the pEC50 [16]?
A: 6.52

Q: What about the EC90 [16] of the same molecule?
A: 3000 nM

Q: And the pEC50 [17]?
A: 6.41

Q: And the EC90 [17]?
A: 890 nM

Q: What about the Activity [18] of the same molecule?
A: 120%

Q: And the pEC50 [19]?
A: 6.57

Q: And the EC90 [19]?
A: 770 nM

Q: And the “fold change (FC)” value [20]?
A: 13

Q: And the pEC50 [21]?
A: 6.59

Q: What about the EC90 [21] of the same molecule?
A: 700 nM

Q: And the Activity [22]?
A: 110%

Q: And the pEC50 [23]?
A: 6.92

Q: What about the EC90 [23] of the same molecule?
A: 250 nM

Q: What about the Activity [24] of the same molecule?
A: Non-toxic

Q: What about the pEC50 [25] of the same molecule?
A: 6.46

Q: What about the EC90 [25] of the same molecule?
A: 740 nM

Q: And the Drug metabolism [26]?
A: 9.9 pmol
